ChEMBL document CHEMBL1121372, “Synthesis and antihypertensive activity of 5-amino-2-pyridinecarboxylic acid derivatives” (1980)
Calls of active or inactive are those of the source. The calls are words filed in the database; no cut-off is given here.

Legend:
[1] = system: Rattus norvegicus; assay: The compound was tested for antihypertensive effect in spontaneously hypertensive rat (SHR), expressed as fall in blood pressure (BP) at 50 mg/kg dose given orally; Inactive; type: functional, organism-based; design: dose 50 mg/kg
Summary of the method: (§1)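 Male SHR, about 16 weeks old, with systolic pressure above 150 mmHg, held in restraint cages. Tail-cuff occlusion was raised to 250 mmHg and then lowered, after 1 h acclimation and at least 3 baseline readings. Dosing was by daily gavage in 3% cornstarch/5% PEG-400/Tween 80 for 2 or 4 days, with 4–6 rats per drug. Readings at 1, 2, 3 and 24 h; peak fall reported.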

[2] = system: Rattus norvegicus; assay: The compound was tested for antihypertensive effect in spontaneously hypertensive rat (SHR), expressed as fall in blood pressure (BP) at 100 mg/kg dose given orally; Inactive; type: functional, organism-based; design: dose 100 mg/kg; summary of the method: as §1
[3] = system: Canis familiaris; assay: Antihypertensive activity in unanesthetized renal hypertensive dogs measured as Heart Rate (HR) (beats/min) at 100 mg per kg dose after peroral administration on day 3 p<0.05; type: functional, Canis lupus familiaris; settings: route oral
Summary of the method: (§2)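 Renal hypertensive dogs, unanesthetized. Test compound given orally once daily as a solid in a gelatin capsule. Blood pressure was taken at 1.5, 3, 6 and 24 h after each daily dose. Activity is the maximum change in mean blood pressure or heart rate over each daily session. Values are mean ± SE, with significance marked at p < 0.05.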

[4] = system: Canis familiaris; assay: Antihypertensive activity in unanesthetized renal hypertensive dogs measured as Heart Rate (HR) (beats/min) at 100 mg per kg dose after peroral administration on day1 (p<0.05); type: functional, Canis lupus familiaris; settings: route oral; summary of the method: as §2
[5] = system: Canis familiaris; assay: Antihypertensive activity in unanesthetized renal hypertensive dogs measured as Heart Rate (HR) (beats/min) at 100 mg per kg dose after peroral administration on day 2; type: functional, Canis lupus familiaris; settings: route oral; summary of the method: as §2
[6] = system: Canis familiaris; assay: Antihypertensive activity in unanesthetized renal hypertensive dogs measured as Heart Rate (HR) (beats/min) at 100 mg per kg dose after peroral administration on day 4; type: functional, Canis lupus familiaris; settings: route oral; summary of the method: as §2
[7] = system: Canis familiaris; assay: Antihypertensive activity in unanesthetized renal hypertensive dogs measured as mean Blood Pressure at 100 mg per kg dose after peroral administration on day1; type: functional, Canis lupus familiaris; design: unit not given beside the values; settings: route oral; summary of the method: as §2
[8] = system: Canis familiaris; assay: Antihypertensive activity in unanesthetized renal hypertensive dogs measured as mean Blood Pressure at 100 mg per kg dose after peroral administration on day 2; type: functional, Canis lupus familiaris; settings: route oral; summary of the method: as §2
[9] = system: Canis familiaris; assay: Antihypertensive activity in unanesthetized renal hypertensive dogs measured as mean Blood Pressure at 100 mg per kg dose after peroral administration on day 3; type: functional, Canis lupus familiaris; settings: route oral; summary of the method: as §2
[10] = system: Canis familiaris; assay: Antihypertensive activity in unanesthetized renal hypertensive dogs measured as mean Blood Pressure at 100 mg per kg dose after peroral administration on day 4; type: functional, Canis lupus familiaris; settings: route oral; summary of the method: as §2
[11] = system: Rattus norvegicus; assay: The compound was tested for antihypertensive effect in spontaneously hypertensive rat (SHR), expressed as fall in blood pressure (BP) at 10 mg/kg dose given orally; type: functional; settings: route oral
[12] = system: Rattus norvegicus; assay: Antihypertensive effect in spontaneously hypertensive rat (SHR), expressed as fall in blood pressure (BP) at 50 mg/kg dose given orally; type: functional; settings: route oral; summary of the method: as §1
[13] = system: Rattus norvegicus; assay: The compound was tested for antihypertensive effect in spontaneously hypertensive rat (SHR), expressed as fall in blood pressure (BP) at 25 mg/kg dose given orally; type: functional; settings: route oral; summary of the method: as §1
[14] = system: Canis familiaris; assay: Antihypertensive activity in unanesthetized renal hypertensive dogs measured as Heart Rate (HR) (beats/min) at 100 mg per kg dose after peroral administration on day1; type: functional, Canis lupus familiaris; settings: route oral; summary of the method: as §2
[15] = system: Canis familiaris; assay: Antihypertensive activity in unanesthetized renal hypertensive dogs measured as Heart Rate (HR) (beats/min) at 100 mg per kg dose after peroral administration on day 3; type: functional, Canis lupus familiaris; settings: route oral; summary of the method: as §2
[16] = system: Canis familiaris; assay: Antihypertensive activity in unanesthetized renal hypertensive dogs measured as mean Blood Pressure at 100 mg per kg dose after peroral administration on day 2((p<0.05); type: functional, Canis lupus familiaris; settings: route oral; summary of the method: as §2
[17] = system: Rattus norvegicus; assay: The compound was tested for antihypertensive effect in spontaneously hypertensive rat (SHR), expressed as fall in blood pressure (BP) at 100 mg/kg dose given orally; type: functional; settings: route oral; summary of the method: as §1
[18] = system: Rattus norvegicus; assay: The compound was tested for antihypertensive effect in spontaneously hypertensive rat (SHR), expressed as fall in blood pressure (BP) at 50 mg/kg dose given per orally; type: functional; settings: route oral; summary of the method: as §1

N#Cc1ccc(NCc2ccc(F)cc2)cn1
BP [1]: inactive

CCOC(=O)Nc1ccc(C(=O)OC)nc1
BP [2]: inactive

O=C(O)c1ccc(NCc2ccccc2)cn1
HR [3]: 52 | HR [4]: 74 | HR [5]: 61 | HR [6]: 48 | MBP [7]: -32 | MBP [8]: -14 | MBP [9]: -13 | MBP [10]: -6 | BP [11]: >40 mmHg | BP [12]: >80 mmHg | BP [13]: >60 mmHg

O=C(O)c1ccc(NCc2ccccn2)cn1
BP [12]: >20 mmHg

O=C(O)c1ccc(NCc2cccc(Cl)c2)cn1
Maximum change in heart rate [14]: 16 | HR [5]: 11 | HR [15]: 11 | MBP [16]: -9 | MBP [7]: -15 | MBP [9]: -4 | BP [17]: >60 mmHg

CN(Cc1cccc(Cl)c1)c1ccc(C(=O)O)nc1
MBP [7]: -21 | MBP [8]: -25 | BP [17]: >80 mmHg | BP [12]: >80 mmHg | BP [13]: >40 mmHg

O=C(O)c1ccc(NS(=O)(=O)c2ccc(Cl)cc2)cn1
BP [2]: inactive

CN(Cc1cccc(Br)c1)c1ccc(C(=O)O)nc1
BP [12]: >40 mmHg

O=C(O)c1ccc(N(Cc2cccc(Cl)c2)Cc2cccc(Cl)c2)cn1
BP [17]: >20 mmHg

CN(Cc1ccc(Cl)c(Cl)c1)c1ccc(C(=O)O)nc1
BP [12]: >60 mmHg

O=C(O)c1ccc(NCc2cccnc2)cn1
BP [17]: <20 mmHg

CCC(=O)N(Cc1cccc(Cl)c1)c1ccc(C(=O)O)nc1
BP [17]: <20 mmHg

CCCCNc1ccc(C(=O)OC)nc1
BP [18]: <20 mmHg

O=C(O)c1ccc(Nc2ccccc2)cn1
BP [1]: inactive

CN(Cc1cccc(F)c1)c1ccc(C(=O)O)nc1
BP [12]: >20 mmHg

O/N=C/c1ccc(NCc2ccc(F)cc2)cn1
BP [12]: <20 mmHg

O=C(O)c1ccc(NCc2cccc(Oc3ccccc3)c2)cn1
BP [12]: >20 mmHg

O=C(O)c1ccc(NCc2ccc(C(F)(F)F)cc2)cn1
BP [12]: >40 mmHg

NC(=O)c1ccc(NCc2ccc(F)cc2)cn1
BP [12]: >40 mmHg

O=C(Nc1ccc(C(=O)O)nc1)c1ccccc1
BP [17]: >20 mmHg

CCCCS(=O)(=O)Nc1ccc(C(=O)O)nc1
BP [2]: inactive

OCc1ccc(NCc2cccc(Cl)c2)cn1
BP [12]: > 40 mmHg

O=Cc1ccc(NCc2ccc(F)cc2)cn1
BP [12]: >80 mmHg

CN(Cc1cccc(Cl)c1)c1ccc(C(N)=O)nc1
BP [13]: <20 mmHg

O=C(O)c1ccc(NCc2ccc(Cl)cc2)cn1
BP [17]: >40 mmHg

CN(Cc1cccc(Cl)c1)c1ccc(CO)nc1
BP [12]: >40 mmHg

CC(C)(C)c1ccc(CNc2ccc(C(=O)O)nc2)cc1
BP [12]: <20 mmHg

O=C(O)c1ccc(NCc2cccc(C(F)(F)F)c2)cn1
BP [17]: >60 mmHg

CN(Cc1ccccc1)c1ccc(C(=O)O)nc1
BP [12]: >40 mmHg

CCC(=O)Nc1ccc(C(=O)O)nc1
BP [2]: inactive

Cc1nc(C(=O)O)ccc1NCc1cccc(Cl)c1
BP [12]: >20 mmHg

Cc1nc(C(=O)O)ccc1N(C)Cc1cccc(Cl)c1
BP [17]: >20 mmHg
